pKi: −log10 of the molar value. Calls of active or inactive are those of the source. The rule behind the calls is not given here.
Tests used:
[1] = target: T1, Amyloid-beta precursor protein (Homo sapiens, UniProt P05067); experiment: Displacement of [3H]Pittsburgh compound B from human Abeta1-40 after 3 hrs by liquid scintillation counting
[2] = target: T1, Amyloid-beta precursor protein; experiment: Displacement of [3H]Pittsburgh compound B from human Abeta1-42 after 3 hrs by liquid scintillation counting
Brain [3] = experiment: Drug uptake in Balb-C mouse brain at 4 to 6 MBq, iv after 5 mins by gamma counting relative to [11C]Pittsburgh compound B; format: ADME, organism-based; conditions: in vivo
Procedure, shortened: (§1)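 Male Balb-C mice received tracer or [11C] reference. Brain uptake was measured at 5 and 30 min pi and reported as mean ± SD, n ≥ 4.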

Brain [4] = experiment: Drug uptake in Balb-C mouse brain at 4 to 6 MBq, iv after 30 mins by gamma counting relative to [11C]Pittsburgh compound B; format: ADME, organism-based; conditions: in vivo, 0.5 h; procedure, shortened: as §1
[5] = Metabolic stability in Balb-C mouse blood at 21 to 32 MBq, iv after 10 mins by gamma counting; format: ADME, organism-based; conditions: read-out: Stability
Procedure, shortened: (§2)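 Balb-C mice were sampled for blood and brain tissue at 10 and 30 min pi. Radioactivity speciation is given as % intact tracer.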

[6] = Metabolic stability in Balb-C mouse blood at 21 to 32 MBq, iv after 30 mins by gamma counting; format: ADME, organism-based; conditions: read-out: Stability; procedure, shortened: as §2
[7] = Metabolic stability in Balb-C mouse brain at 21 to 32 MBq, iv after 10 mins by gamma counting; format: ADME, organism-based; conditions: read-out: Stability; procedure, shortened: as §2
[8] = Metabolic stability in Balb-C mouse brain at 21 to 32 MBq, iv after 30 mins by gamma counting; format: ADME, organism-based; conditions: read-out: Stability; procedure, shortened: as §2
Brain [9] = experiment: Drug uptake in APP/PS1 Alzheimer's disease mouse brain cortex at 11.7 +/- 4.1 MBq at 36 to 45 mins postinjection by uPET analysis relative to control; format: ADME, organism-based; conditions: in vivo
Procedure, shortened: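 APP/PS1 (homozygous) Tg mice, 24.0 ± 0.4 months old (n = 7), and age-matched C57B6/J controls, 25 ± 2 months old (n = 3). Each mouse got a single bolus of 18F tracer: 11.7 ± 4.1 MBq for Tg, 11.5 ± 3.4 MBq for controls. Images are µPET frames summed over 36–45 min pi, with CT overlaid on an MRI template. Cortical and cerebellar VOI TACs and cortex/cerebellum ratios were derived.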

Cortex [10] = experiment: Drug uptake in APP/PS1 Alzheimer's disease mouse brain cortex at 13.5 MBq at 45 mins postinjection by dual label autoradiography relative to control; format: ADME, organism-based; conditions: in vivo, 0.75 h
Procedure, shortened: (§3)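 Multimodal study of one 25-month-old APP/PS1 Tg mouse, with a 28-month-old control. Tail-vein coinjection of 18F tracer plus [3H]-reference: 13.5 + 4.0 MBq (Tg) or 10.0 + 3.7 MBq (control). Mice underwent µPET/CT for 45 min in list mode and were killed at 45 min. Ex vivo work included regional brain biodistribution and dual-label (3H/18F) digital autoradiography on 12 µm axial sections.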

Cortex [11] = experiment: Drug uptake in APP/PS1 Alzheimer's disease mouse brain cortex at 13.5 MBq at 45 mins postinjection by uPET/CT analysis relative to control; format: ADME, organism-based; conditions: in vivo, 0.75 h; procedure, shortened: as §3
Brain [12] = experiment: Ratio of drug uptake in Alzheimer's disease patient brain to healthy human brain; format: ADME, tissue-based; conditions: in vivo
Cortex [13] = experiment: Binding affinity to amyloid beta plaque in APP/PS1 Alzheimer's disease mouse brain cortex at 13.5 MBq after 45 mins postinjection by immunohistochemistry analysis relative to control; format: functional, organism-based; parameters: dose or concentration left out as unconfirmed; conditions: tested as the 18F-labelled form
Cortex [14] = experiment: Drug uptake in APP/PS1 Alzheimer's disease mouse brain cortex at 4 MBq at 45 mins postinjection by dual label autoradiography relative to control; format: ADME, organism-based; conditions: in vivo, 0.75 h; procedure, shortened: as §3
Cortex [15] = experiment: Drug uptake in APP/PS1 Alzheimer's disease mouse brain cortex at 4 MBq at 45 mins postinjection by uPET/CT analysis relative to control; format: ADME, organism-based; conditions: in vivo, 0.75 h; procedure, shortened: as §3
Cortex [16] = experiment: Binding affinity to amyloid beta plaque in APP/PS1 Alzheimer's disease mouse brain cortex at 4 MBq after 45 mins postinjection by immunohistochemistry analysis relative to control; format: functional, organism-based; parameters: dose or concentration left out as unconfirmed; conditions: tested as the 3H-labelled form

T1 sequence (P05067 whole entry): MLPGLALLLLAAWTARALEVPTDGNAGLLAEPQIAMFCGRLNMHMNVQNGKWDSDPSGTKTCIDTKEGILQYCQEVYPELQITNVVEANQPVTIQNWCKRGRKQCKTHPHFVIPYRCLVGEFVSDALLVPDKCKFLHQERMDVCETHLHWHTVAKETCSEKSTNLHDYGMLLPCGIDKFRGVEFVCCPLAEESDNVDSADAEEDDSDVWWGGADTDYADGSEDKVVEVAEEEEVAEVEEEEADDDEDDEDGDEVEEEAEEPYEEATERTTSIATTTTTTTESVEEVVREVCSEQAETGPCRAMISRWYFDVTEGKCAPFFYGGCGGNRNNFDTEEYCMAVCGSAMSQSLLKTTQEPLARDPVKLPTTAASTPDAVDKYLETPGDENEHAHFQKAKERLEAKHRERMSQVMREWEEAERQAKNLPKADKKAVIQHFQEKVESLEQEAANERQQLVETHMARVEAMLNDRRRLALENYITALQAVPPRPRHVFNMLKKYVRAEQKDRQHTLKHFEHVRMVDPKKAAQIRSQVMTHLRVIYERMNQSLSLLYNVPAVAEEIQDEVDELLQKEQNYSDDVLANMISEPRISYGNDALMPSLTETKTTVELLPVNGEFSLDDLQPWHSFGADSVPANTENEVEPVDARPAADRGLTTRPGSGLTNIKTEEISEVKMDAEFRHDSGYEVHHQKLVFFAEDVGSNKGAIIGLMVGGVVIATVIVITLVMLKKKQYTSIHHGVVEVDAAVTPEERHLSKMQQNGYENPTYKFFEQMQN

**Q.** What does the source list for `CNc1ccc(-c2cn3c(n2)sc2cc(OCC[18F])ccc23)cc1`?
**A.** pKi [1]: 8.68; pKi [2]: 8.49; Drug uptake (Brain [3]): Active; Drug uptake (Brain [4]): Active; remaining at 10 min [5]: 12%; remaining at 0.5 h [6]: 5%; remaining at 10 min [7]: 92%; remaining at 0.5 h [8]: 88%; Drug uptake (Brain [9]): Active; Drug uptake (Cortex [10]): Active; Drug uptake (Cortex [11]): Active

**Q.** Which Ratio (Brain [12]) does the source give for `CC(=C(C#N)C#N)c1ccc2cc(N(C)CC[18F])ccc2c1` here?
**A.** The Ratio was 1.3.

**Q.** With `CNc1ccc(-c2cn3c(n2)sc2cc(OCCF)ccc23)cc1` as the molecule, how does the Activity (Cortex [13]) read?
**A.** The Activity was “Active”.

**Q.** With `CNc1ccc(/C=C/c2ccc(OCCOCCOCC[18F])cc2)cc1` [FLORBETABEN F18] as the molecule, how does the Ratio (Brain [12]) read?
**A.** Its Ratio is 1.5.

**Q.** Which Drug uptake (Cortex [14]) does the source give for `[3H]Oc1ccc2nc(-c3ccc(NC)cc3)sc2c1` here?
**A.** The Drug uptake was “Active”.

**Q.** What about the Drug uptake (Cortex [15]) of the same molecule?
**A.** Its Drug uptake is “Active”.

**Q.** Which results are given for `[11CH3]Nc1ccc(-c2nc3ccc(O)cc3s2)cc1` [PITTSBURGH COMPOUND B]?
**A.** Drug uptake (Brain [3]): Active; Drug uptake (Brain [4]): Active

**Q.** With `CNc1ccc(-c2nc3ccc(O)cc3s2)cc1` as the molecule, how does the Activity (Cortex [16]) read?
**A.** The Activity was “Active”.

Source: ChEMBL document CHEMBL2016463, “A Novel (18)F-Labeled Imidazo[2,1-b]benzothiazole (IBT) for High-Contrast PET Imaging of β-Amyloid Plaques” (ACS Med Chem Lett, 2011)
